Active and inactive are the calls of the source. The calls are words filed in the database; no cut-off is given here.

The target in series [1] is T1, NAD-dependent protein deacetylase sirtuin-2 (Homo sapiens) (UniProt Q8IXJ6).
T1 sequence (whole entry): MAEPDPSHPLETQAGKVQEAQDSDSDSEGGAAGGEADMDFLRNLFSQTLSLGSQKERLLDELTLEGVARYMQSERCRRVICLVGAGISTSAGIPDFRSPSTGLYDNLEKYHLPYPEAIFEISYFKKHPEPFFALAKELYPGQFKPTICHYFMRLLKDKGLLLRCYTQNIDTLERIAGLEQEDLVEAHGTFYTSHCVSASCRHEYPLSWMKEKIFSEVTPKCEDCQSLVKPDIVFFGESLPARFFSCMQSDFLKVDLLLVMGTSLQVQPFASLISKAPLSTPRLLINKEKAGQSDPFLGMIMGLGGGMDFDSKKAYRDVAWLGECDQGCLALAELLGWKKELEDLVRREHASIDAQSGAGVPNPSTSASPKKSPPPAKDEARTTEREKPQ
Put plainly: Inhibition of human SIRT2 assessed as enzyme activity using Fluor-de-Lys as substrate at 1 mM by fluorometry. Also noted: scale not given: the % may be the effect or the level left. The procedure, abridged:
(§1)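 Commercial Fluor-de-Lys kit, substrate human p53 379–382 peptide (Arg-His-Lys-Lys(Ac)). Human Sirt1 or Sirt2 was incubated with substrate, NAD+ and compound at 1 mM, also tested at 100 µM. Fluorescence scales with Lys382 deacetylation. Activity is expressed relative to control, mean ± S.E.M. of 3–4 replicates.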

Series [2] relates to SK-MEL-28. The series can be described thus: Effect on ATP level in human SK-MEL-28 cells maintained in medium containing GF and glucose at 100 uM after 24 hrs by luciferase-based assay. Format: functional, cell-based. The procedure, abridged:
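SK-MEL-28 cells in DMEM with 10% FBS, grown 24 h in 96-well plates in regular medium (growth factors, glucose), with or without compound at 100 µM. Antimycin served as positive control. Cellular ATP was released with a somatic cell releasing reagent and read by luciferase/luciferin bioluminescence. Mean ± S.E.M. of 10–14 replicates from 3 separate experiments.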

Series [3] deals with SK-MEL-28. Put plainly: Reduction in ATP level in human SK-MEL-28 cells at 100 uM maintained in Locke's solution after 24 hrs by luciferase-based assay in absence of GF and glucose. Format: functional, cell-based. The procedure, abridged: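 SK-MEL-28 cells were grown 24 h in Locke's saline lacking glucose and serum, with or without 100 µM compound; antimycin was the positive control. Cellular ATP was released with a somatic-cell releasing reagent, then luciferase/luciferin assay mix was added and bioluminescence read. Mean ± S.E.M. of 10–14 replicates from 3 separate experiments.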

For series [4], the target named is T2, NAD-dependent protein deacetylase sirtuin-1 (Homo sapiens) (UniProt Q96EB6).
T2 sequence (whole entry): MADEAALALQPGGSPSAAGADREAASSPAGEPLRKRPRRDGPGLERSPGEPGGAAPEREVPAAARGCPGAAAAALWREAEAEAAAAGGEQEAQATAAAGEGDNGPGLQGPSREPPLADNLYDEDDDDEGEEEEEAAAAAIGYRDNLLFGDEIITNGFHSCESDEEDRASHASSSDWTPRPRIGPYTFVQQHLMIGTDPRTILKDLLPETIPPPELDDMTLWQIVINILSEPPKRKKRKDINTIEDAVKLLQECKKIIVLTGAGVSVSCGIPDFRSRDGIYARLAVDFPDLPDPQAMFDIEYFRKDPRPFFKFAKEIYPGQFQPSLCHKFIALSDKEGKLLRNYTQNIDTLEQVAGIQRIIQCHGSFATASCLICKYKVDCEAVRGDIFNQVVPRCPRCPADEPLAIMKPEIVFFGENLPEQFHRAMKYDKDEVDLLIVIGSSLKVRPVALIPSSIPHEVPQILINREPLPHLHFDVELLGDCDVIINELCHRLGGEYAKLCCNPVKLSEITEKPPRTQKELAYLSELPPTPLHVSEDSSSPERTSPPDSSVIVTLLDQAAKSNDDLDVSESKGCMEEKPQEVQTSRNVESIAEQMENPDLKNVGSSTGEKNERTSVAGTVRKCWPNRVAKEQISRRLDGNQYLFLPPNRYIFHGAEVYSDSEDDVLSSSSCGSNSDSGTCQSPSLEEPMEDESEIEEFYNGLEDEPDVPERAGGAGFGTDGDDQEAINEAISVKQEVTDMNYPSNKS
Put plainly: Inhibition of human SIRT1 assessed as enzyme activity using Fluor-de-Lys as substrate at 1 mM by fluorometry. The arrangement: scale not given: the % may be the effect or the level left. The procedure, abridged: as §1

Series [5] addresses T2, NAD-dependent protein deacetylase sirtuin-1 (Homo sapiens). Put plainly: Inhibition of human SIRT1 assessed as enzyme activity using Fluor-de-Lys as substrate at 100 uM by fluorometry. The procedure, abridged: as §1
For series [6], the target named is T1, NAD-dependent protein deacetylase sirtuin-2 (Homo sapiens). Put plainly: Inhibition of human SIRT2 assessed as enzyme activity using Fluor-de-Lys as substrate at 100 uM by fluorometry. The procedure, abridged: as §1
A short description of series [7]: Cytotoxicity against human SK-MEL-28 cells assessed as cell survival at 100 uM after 48 hrs. The note with it: read-out: Survival. Format: cell-based. The procedure, abridged: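 SK-MEL-28 cells grown in DMEM with 10% foetal bovine serum, 2 mM L-glutamine, penicillin and streptomycin. Cells plated and grown 48 h with or without compound at 100 µM. On the test day, cells washed in Locke's solution (134 mM NaCl, 5 mM KCl, 4 mM NaHCO3, 10 mM HEPES pH 7.6, CaCl2, 1 mM MgCl2, 5 mM sucrose), then incubated 90 min at 37 °C. Survival expressed as percent of control.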

For `NC(=O)c1cccnc1`, the Activity in series [1] was 71%. In addition, the result in the series with SK-MEL-28 [2] was inactive. The outcome in the series on SK-MEL-28 [3] was Active.
Turning to `Cc1ncccc1C(N)=O`, the Activity in series [4] worked out at 101%; in series [1], 107%. The inhibition entry in series [5] and in series [6] was “inactive” each time.
As to `Cc1ccncc1C(N)=O`, the Activity in series [4] came out at 105%; in series [1] it was 110%. In addition, the inhibition entry in series [5] and in series [6] was “inactive” each time.
Regarding `Cc1ccc(C(=O)Nc2ccc(S(=O)(=O)O)c3cc(S(=O)(=O)O)cc(S(=O)(=O)O)c23)cc1NC(=O)c1cccc(NC(=O)Nc2cccc(C(=O)Nc3cc(C(=O)Nc4ccc(S(=O)(=O)O)c5cc(S(=O)(=O)O)cc(S(=O)(=O)O)c45)ccc3C)c2)c1`, the figures for the Activity in series [4] and in series [1] were 18% and 20%, respectively.
For `O=C1NCCc2ccncc21`, the Activity in series [4] came to 125%; in series [1], 136%. Further, the inhibition result in series [5] and in series [6] was “inactive” in each case.
Consider `c1cncc(-c2c[nH]nn2)c1`, for which the viability at 48 h, 100 µM in series [7] is 69%.
With `O=C1NCc2ccncc21`, the figures for the Activity in series [4] and in series [1] were 117% and 145%, respectively. For the same compound, the inhibition result in series [5] and in series [6] was “inactive” in each case.
For `c1cncc(-n2ccnn2)c1`, the Activity in series [4] turned out to be 97%; in series [1], 100%. In addition, the inhibition entry in series [5] and in series [6] was “inactive” each time.
For `O=C1NCCc2ncccc21`, the Activity in series [4] was 86%; in series [1] it was 115%. Further, the inhibition entry in series [5] and in series [6] was “inactive” each time.
For `O=C1NCc2ncccc21`, the Activity in series [4] worked out at 88%; in series [1] it was 111%. Moreover, the inhibition result in series [5] and in series [6] was “inactive” throughout.
`NC(=O)/C=C/c1cccnc1`: the Activity in series [4] came to 99%; in series [1], 109%. For the same compound, the inhibition result in series [5] and in series [6] was “inactive” in each case.
Take `NS(=O)(=O)c1cccnc1`: the results for the Activity in series [4] and in series [1] were 108% and 115%, respectively. For the same compound, the inhibition entry in series [5] and in series [6] was “inactive” each time.
